Columns and labels:
[1] = tested on: Canis familiaris; test: Myocardial contractility in anesthetized dogs on intravenous administration; assay type: functional; details: Canis lupus familiaris, Myocardium
How it was run: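 Open-chest, pentobarbital-anesthetized dogs. Right ventricular contractility was measured with a Walton-Brodie strain-gauge arch sutured to the ventricle, baseline 50 g tension. Increasing iv doses via the femoral vein at 5-min intervals; peak responses recorded; vehicle controls given. ED50 by linear regression, mean ± SEM (n > 2) or mean ± range (n = 2).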

[2] = tested on: Canis familiaris; test: Increased heart rate in anesthetized dogs after intravenous administration; assay type: functional, Canis lupus familiaris
[3] = tested on: Canis familiaris; test: Decreased mean arterial blood pressure in anesthetized dogs after intravenous administration; assay type: functional, Canis lupus familiaris
[4] = biological target: Phosphodiesterase; PDE3 & PDE4; test: (§1) Inhibition of Sarcoplasmic Reticulum cAMP Phosphodiesterase from canine myocardium; assay type: tissue-based, Canis lupus familiaris
How it was run: (§2)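 PDE came from free sarcoplasmic reticulum vesicles (fraction E) of canine ventricles, stored at -80 °C. Two-step assay with 1 μM cAMP substrate, run 60 min at room temperature (22 ± 2 °C). Enzyme was added to hydrolyze less than 20% of the substrate.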

[5] = biological target: Phosphodiesterase; PDE3 & PDE4; test: as §1; assay type: tissue-based, Canis lupus familiaris; remark: listed apart in the source
How it was run: as §2, with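 “substrate. Inhibitors were dissolved in DMSO, with 2.5% v/v carryover. IC50 and 95% confidence limits were obtained by regression of the logit transformation.” for “substrate.”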

Compound | ED50 [1] | Increase in HR [2] | Decrease in MAP [3] | IC50 [4] | Ki [5]
CC1CC(=O)NN=C1c1ccc2c(c1)C1(CC1)C(=O)N2 (stereo not given) | 0.0015 mg/kg | 17% | 35% | 13 nM | 
CC1(C)C(=O)Nc2ccc(C3=NNC(=O)CC3)cc21 [INDOLIDAN] | 0.0068 mg/kg | 11.8% | 15.2% | 130 nM | 80 nM
CC1CC(O)=NN=C1c1ccc(-n2ccnc2)cc1 (stereo not given) [CI-930] | 0.013 mg/kg |  |  |  | 
O=C1CCC(c2ccc(-n3ccnc3)cc2)=NN1 [IMAZODAN] | 0.045 mg/kg |  |  |  | 
O=C1CCC(c2ccc3c(c2)C2(CCCC2)C(=O)N3)=NN1 | 0.133 mg/kg | 14% | 17% | 930 nM | 
O=C1CCC(c2ccc3c(c2)C2(CCC2)C(=O)N3)=NN1 | 0.0348 mg/kg | 13% | 17% | 290 nM | 
Cc1[nH]c(=O)c(C#N)cc1-c1ccncc1 [MILRINONE] | 0.037 mg/kg |  |  |  | 
